Data as given in publication PMC4708961 (Drug Design, Development and Therapy, 2016).

How the values were obtained:
ACE = molecular target: T1, ACE (Oryctolagus cuniculus, UniProt P12822); assay: In vitro ACE inhibition assay; format: biochemical; conditions: IC50, ACE from rabbit lung acetone powder; substrate HHL
T1 sequence (P12822 34-1310): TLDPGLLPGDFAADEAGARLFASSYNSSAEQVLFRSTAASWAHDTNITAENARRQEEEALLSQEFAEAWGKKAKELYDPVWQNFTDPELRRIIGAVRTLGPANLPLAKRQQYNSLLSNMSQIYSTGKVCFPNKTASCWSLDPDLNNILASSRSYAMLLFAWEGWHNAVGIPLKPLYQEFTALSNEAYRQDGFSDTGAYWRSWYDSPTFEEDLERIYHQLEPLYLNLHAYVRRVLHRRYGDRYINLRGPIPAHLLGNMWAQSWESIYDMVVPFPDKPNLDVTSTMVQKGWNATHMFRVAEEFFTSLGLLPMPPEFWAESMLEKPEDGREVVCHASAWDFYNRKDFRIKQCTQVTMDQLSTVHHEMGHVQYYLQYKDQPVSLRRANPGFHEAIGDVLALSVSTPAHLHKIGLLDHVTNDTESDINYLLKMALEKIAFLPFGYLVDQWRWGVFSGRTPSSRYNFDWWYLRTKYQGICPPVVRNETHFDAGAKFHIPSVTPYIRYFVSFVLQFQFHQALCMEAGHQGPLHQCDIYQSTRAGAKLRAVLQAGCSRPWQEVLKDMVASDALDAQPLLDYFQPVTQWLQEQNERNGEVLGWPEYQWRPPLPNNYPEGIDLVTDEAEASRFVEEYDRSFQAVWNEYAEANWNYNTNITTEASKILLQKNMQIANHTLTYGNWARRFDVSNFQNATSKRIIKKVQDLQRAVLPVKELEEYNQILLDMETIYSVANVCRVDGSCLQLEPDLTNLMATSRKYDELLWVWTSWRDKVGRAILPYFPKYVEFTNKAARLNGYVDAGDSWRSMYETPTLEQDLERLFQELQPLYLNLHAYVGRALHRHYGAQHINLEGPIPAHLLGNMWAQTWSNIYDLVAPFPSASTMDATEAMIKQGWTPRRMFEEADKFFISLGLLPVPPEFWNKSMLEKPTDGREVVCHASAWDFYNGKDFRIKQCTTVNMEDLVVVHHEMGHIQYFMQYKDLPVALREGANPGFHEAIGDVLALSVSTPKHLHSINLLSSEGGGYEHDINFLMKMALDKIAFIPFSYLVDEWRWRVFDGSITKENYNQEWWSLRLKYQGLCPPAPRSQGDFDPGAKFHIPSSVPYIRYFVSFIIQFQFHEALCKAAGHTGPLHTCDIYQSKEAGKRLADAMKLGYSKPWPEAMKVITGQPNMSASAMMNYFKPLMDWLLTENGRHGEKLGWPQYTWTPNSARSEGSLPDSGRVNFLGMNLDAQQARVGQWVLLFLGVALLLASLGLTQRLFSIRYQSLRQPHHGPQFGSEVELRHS

[1] = Bioavailability study after oral administration in mice; format: in vivo
Summary of the method: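 Swiss Webster mice aged 20–25 weeks, in control and test groups (n=5), were dosed orally by dosing needle at 3 mg per 30 g body weight; a comparator group received 2 g/kg orally. Plasma was precipitated with 40% methanol and spun at 14,000 rpm for 10 min. The supernatant was run on RP-Amide HPLC (50 mmol/L NaH2PO4 pH 4.3 to 70% acetonitrile gradient, 0.7 mL/min) with electrochemical detection.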

NO donor activity = conditions: 100 μmol, phosphate buffer pH 7.4, 5 mM L-cysteine, 3 hours at 37°C
Summary of the method: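 Test compound in DMSO (100 μmol) was added to 50 mM phosphate buffer pH 7.4 with 5 mM L-cysteine hydrochloride and held 3 h at 37°C. Griess reagent was then added, and absorbance at 550 nm was read after 20 min against a 5–50 μM sodium nitrite calibration curve. Release was expressed as mol nitrite detected per mol test compound ×100.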

[2] = experimental rats; cited from earlier work
isolated rat hearts = assay: Vasodilator activity on isolated rat hearts; conditions: 10 μg test compound
[3] = mice, 3 mg per 30 g body weight
[4] = isolated rat heart, BaCl2-induced reduction

| SMILES | IC50 (ACE) | other results |
| --- | --- | --- |
| CCN1C/C(=C\c2ccccc2)C(=O)/C(=C/c2ccccc2)C1 [Compound 4a, (3E,5E)-3,5-dibenzylidene-1-ethylpiperidin-4-one] | 50.9 µM | – |
| CCCN1C/C(=C\c2ccccc2)C(=O)/C(=C/c2ccccc2)C1 [Compound 4b, (3E,5E)-3,5-dibenzylidene-1-propylpiperidin-4-one] | 51.1 µM | – |
| CCCCN1C/C(=C\c2ccccc2)C(=O)/C(=C/c2ccccc2)C1 [Compound 4c, (3E,5E)-3,5-dibenzylidene-1-butylpiperidin-4-one] | 64.4 µM | – |
| CCCCCN1C/C(=C\c2ccccc2)C(=O)/C(=C/c2ccccc2)C1 [Compound 4d, (3E,5E)-3,5-dibenzylidene-1-pentylpiperidin-4-one] | 78.5 µM | – |
| CCN1C/C(=C\c2ccc(O)c(O)c2)C(=O)/C(=C/c2ccc(O)c(O)c2)C1 [Compound 4e, (3E,5E)-3,5-bis(3,4-dihydroxybenzylidene)-1-ethylpiperidin-4-one] | 32.2 µM | – |
| CCCN1C/C(=C\c2ccc(O)c(O)c2)C(=O)/C(=C/c2ccc(O)c(O)c2)C1 [Compound 4f, (3E,5E)-3,5-bis(3,4-dihydroxybenzylidene)-1-propylpiperidin-4-one] | 20.1 µM | – |
| CCCCN1C/C(=C\c2ccc(O)c(O)c2)C(=O)/C(=C/c2ccc(O)c(O)c2)C1 [Compound 4g, (3E,5E)-1-butyl-3,5-bis(3,4-dihydroxybenzylidene) piperidin-4-one] | 41.3 µM | – |
| CCCCCN1C/C(=C\c2ccc(O)c(O)c2)C(=O)/C(=C/c2ccc(O)c(O)c2)C1 [Compound 4h, (3E,5E)-3,5-bis(3,4-dihydroxybenzylidene)-1-pentylpiperidin-4-one] | 48.6 µM | – |
| CCN1C/C(=C\c2cc(OC)c(OC)c(OC)c2)C(=O)/C(=C/c2cc(OC)c(OC)c(OC)c2)C1 [Compound 4i, (3E,5E)-1-ethyl-3,5-bis(3,4,5-trimethoxybenzylidene) piperidin-4-one] | 3.21 µM | – |
| CCCN1C/C(=C\c2cc(OC)c(OC)c(OC)c2)C(=O)/C(=C/c2cc(OC)c(OC)c(OC)c2)C1 [Compound 4j, (3E,5E)-1-propyl-3,5-bis(3,4,5-trimethoxybenzylidene) piperidin-4-one] | 1.23 µM | in vivo bioavailability ([1]; mice): better in vivo bioavailability compared with curcumin; plasma concentration [1, 3]: 35 µM; time until first detected in plasma [1, 3]: 10 min |
| CCCCN1C/C(=C\c2cc(OC)c(OC)c(OC)c2)C(=O)/C(=C/c2cc(OC)c(OC)c(OC)c2)C1 [Compound 4k, (3E,5E)-1-butyl-3,5-bis(3,4,5-trimethoxybenzylidene) piperidin-4-one] | 4.45 µM | – |
| CCCCCN1C/C(=C\c2cc(OC)c(OC)c(OC)c2)C(=O)/C(=C/c2cc(OC)c(OC)c(OC)c2)C1 [Compound 4l, (3E,5E)-1-pentyl-3,5-bis(3,4,5-trimethoxybenzylidene) piperidin-4-one] | 6.65 µM | NO donor activity (percentage of NO2) (NO donor activity): highest donor activity |
| CCN1C/C(=C\c2ccc([N+](=O)[O-])cc2)C(=O)/C(=C/c2ccc([N+](=O)[O-])cc2)C1 [Compound 4m, (3E,5E)-1-ethyl-3,5-bis(4-nitrobenzylidene)piperidin-4-one] | 95.1 µM | – |
| CCCN1C/C(=C\c2ccc([N+](=O)[O-])cc2)C(=O)/C(=C/c2ccc([N+](=O)[O-])cc2)C1 [Compound 4n, (3E,5E)-3,5-bis(4-nitrobenzylidene)-1-propylpiperidin-4-one] | 90.2 µM | – |
| CCCCN1C/C(=C\c2ccc([N+](=O)[O-])cc2)C(=O)/C(=C/c2ccc([N+](=O)[O-])cc2)C1 [Compound 4o, (3E,5E)-1-butyl-3,5-bis(4-nitrobenzylidene)piperidin-4-one] | 131 µM | – |
| CCCCCN1C/C(=C\c2ccc([N+](=O)[O-])cc2)C(=O)/C(=C/c2ccc([N+](=O)[O-])cc2)C1 [Compound 4p, (3E,5E)-3,5-bis(4-nitrobenzylidene)-1-pentylpiperidin-4-one] | 120 µM | – |
| COc1cc(/C=C/C(=O)CC(=O)/C=C/c2ccc(O)c(OC)c2)ccc1O [curcumin] | – | NO donor activity (percentage of NO2) (NO donor activity): did not result in any significant changes; time until first observed in the blood ([1]; curcumin 2 g/kg): ~80 min; oral bioavailability [2]: very poor; heart rate (isolated rat hearts): did not result in any significant changes; cardiac output (isolated rat hearts; [4]): did not result in any significant changes; stroke volume (isolated rat hearts; [4]): did not result in any significant changes |
